{"data": "Assay results collected from several papers", "cell line": "HT-29", "read-out": "cell growth or viability", "note": "Compare with care: the assays were run in different laboratories."}
{"SMILES": "S=C([S][Au-][P+](CCCCCC[P+]([Au-][S]C(=S)n1cccn1)(c1ccccc1)c1ccccc1)(c1ccccc1)c1ccccc1)n1cccn1", "endpoint": "GI50", "value": "642 nM"}
{"SMILES": "COc1ccc(C(=O)/C=C/c2cc3c(cc2Br)OCO3)cc1S(N)(=O)=O", "assay": "SRB", "setting": "48 h", "endpoint": "GI50", "value": "1900 nM"}
{"SMILES": "CCN(CC)CCNC(=O)c1c(C)[nH]c(/C=C2\\C(=O)Nc3ccc(F)cc32)c1C", "endpoint": "IC50", "value": "10100 nM"}
{"SMILES": "COc1ccc(C(=O)/C=C/c2cccc(Br)c2)cc1S(N)(=O)=O", "assay": "SRB", "setting": "48 h", "endpoint": "GI50", "value": "1600 nM"}
{"SMILES": "COc1cccc(Oc2ccccc2NC(=O)CNC(=O)c2cccc3ccccc23)c1", "assay": "SRB", "setting": "48 h", "endpoint": "GI50", "value": "110 nM"}
{"SMILES": "CCN(CC)CCNC(=O)c1c(C)[nH]c(/C=C2\\C(=O)Nc3ccc(F)cc32)c1C", "setting": "30 µM", "endpoint": "inhibition", "value": "59.5%"}
{"SMILES": "Cn1c(=O)c(NN=C2C(=O)Nc3ccc(F)cc32)nc2ccccc21", "setting": "30 µM", "endpoint": "inhibition", "value": "48.1%"}
{"SMILES": "Cc1cc(C)n(C(=S)[S][Au][PH](CCCCCC[PH]([Au][S]C(=S)n2nc(C)cc2C)(c2ccccc2)c2ccccc2)(c2ccccc2)c2ccccc2)n1", "endpoint": "GI50", "value": "458 nM"}
{"SMILES": "CC/C(=C(\\c1ccccc1)c1ccc(OCCN(C)C)cc1)c1ccccc1", "assay": "ATP luminescence", "setting": "72 h", "endpoint": "EC90", "value": "8400 nM"}
